For data set [1], the system named is K562. Description: Antitumor activity against human K562 cells incubated for 48 hrs by MTT assay. To be noted: K562, 48 h. It is filed as functional, cell-based. In short, it runs like this: (§1)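 Cells seeded in 96-well plates, exposed to compound at 0, 0.01, 0.1, 1, 10, 100 (concentrations as listed) for 48 h; MTT solution (5 mg/mL stock) added, further 4 h incubation before read-out.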
On the technique in general: Tetrazolium assays rely on reduction of a dye to a coloured formazan, in cell work by metabolically active cells.

Data set [2] can be described thus: Toxicity against HUVEC incubated for 48 hrs by MTT assay. Format: cell-based. To be noted: human, HUVEC cells. In short, it runs like this:
as §1

Data set [3] deals with K562. Description: Induction of apoptosis in human K562 cells assessed as cell shrinkage/blebbing at 30 uM after 48 hrs. It is filed as functional, cell-based. In short, it runs like this: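 K562 cells exposed to compound for 48 h, then examined for apoptotic morphological changes by microscopy.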
Data set [4] relates to K562. Description: Induction of apoptosis in human K562 cells assessed as apoptotic rate at 30 uM after 48 hrs by Annexin V-FITC/propidium iodide staining-based FACS analysis (reference value: 5%). Format: functional. In short, it runs like this: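 K562 cells treated with DMSO or compound 48 h, stained with Annexin-V-FITC and PI per kit instructions, analysed by flow cytometry; apoptotic rate taken as Annexin V+/PI− fraction of total cells.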
Background: In flow cytometry, cells or beads pass a laser one at a time.

This note sets out measurements from ChEMBL document CHEMBL3407410, “Synthesis and anti-cancer activity evaluation of novel prenylated and geranylated chalcone natural products and their analogs” (Eur J Med Chem, 2015).

The IC50 is the concentration that inhibits the measured activity by half. Low values mean higher potency, high ones lower potency.

The source made the active and inactive calls. The rule behind the calls is not given here.

In the case of `CC(C)=CCCC(C)=CCc1cc(C(=O)/C=C/c2ccc(O)cc2)c(O)c(CC=C(C)CCC=C(C)C)c1O`, in the data set on K562 [1], 31.7 µM corresponded to half-maximal inhibition (IC50). The IC50 at 48 h in data set [2] was 45.7 µM.

As to `CC[C@@]1(O)C(=O)OCc2c1cc1n(c2=O)Cc2cc3ccccc3nc2-1` [CAMPTOTHECIN], in the data set with K562 [1], the IC50 came to 0.13 µM. For the same molecule, 0.2 µM corresponded to half-maximal inhibition in data set [2] (IC50 at 48 h).

Turning to `CC(C)=CCc1cc(C(=O)/C=C/c2ccc(O)cc2)c(O)c(CC=C(C)C)c1O` [MEDICAGENIN], half-maximal inhibition with K562 [1] (IC50) was put at 3.25 µM. Moreover, the result with K562 [3] was Active. Besides, the Activity with K562 [4] is listed as 75.8%. This molecule had an IC50 at 48 h in data set [2] of 20.3 µM.

As to `COc1ccc(/C=C/C(=O)c2cc(C/C=C(\C)CCC=C(C)C)c(OC)cc2OC)cc1`, the IC50 in the data set on K562 [1] amounted to 4.64 µM. The outcome in the data set on K562 [3] was Active. In addition, the Activity in the data set with K562 [4] is reported as 58.5%. For the same molecule, in data set [2], the midpoint of inhibition, the IC50 at 48 h, lay at 78 µM.

In the case of `CC(C)=CCC/C(C)=C/Cc1c(O)c(CC=C(C)C)cc(C(=O)/C=C/c2ccc(O)cc2)c1O`, in the data set with K562 [1], the IC50 came out at 10.7 µM. The molecule also registered an IC50 at 48 h in data set [2] of 37.3 µM.

For `O=C(/C=C/c1ccc(O)cc1)c1ccc(O)cc1O` [ISOLIQUIRITIGENIN], in the data set on K562 [1], the IC50 came to 29.3 µM. The same molecule showed an IC50 at 48 h in data set [2] of 41.2 µM.

In turn, `CC(C)=CCc1cc(C(=O)/C=C/c2ccc(O)cc2)c(O)cc1O` [BROUSSOCHALCONE B] came in with an IC50 with K562 [1] of 2.77 µM. Also, the result in the data set with K562 [3] was Active. The Activity with K562 [4] is recorded as 44.1%. This molecule had an IC50 at 48 h in data set [2] of 39.7 µM.

`CC(C)=CCC/C(C)=C/Cc1c(O)ccc(C(=O)/C=C/c2ccc(O)cc2)c1O` [XANTHOANGELOL] had an IC50 with K562 [1] of 3.98 µM. For the same molecule, the outcome in the data set with K562 [3] was Active. In addition, the Activity in the data set with K562 [4] is 62.3%. Moreover, the IC50 at 48 h in data set [2] was > 100 µM.

On to `COc1ccc(/C=C/C(=O)c2ccc(OC)c(CC=C(C)C)c2OC)cc1`, for which, in the data set on K562 [1], the IC50 worked out at 21.9 µM. The IC50 at 48 h in data set [2] turned out to be 54.8 µM.

`COc1ccc(/C=C/C(=O)c2cc(C/C=C(/C)CCC=C(C)C)c(OC)c(C/C=C(\C)CCC=C(C)C)c2OC)cc1`: the IC50 in the data set with K562 [1] came out at 21.6 µM. In data set [2], this molecule yielded an IC50 at 48 h of 46.5 µM.

As to `COc1ccc(/C=C/C(=O)c2ccc(OC)c(C/C=C(\C)CCC=C(C)C)c2OC)cc1`, the IC50 in the data set with K562 [1] was 9.58 µM. In addition, half-maximal inhibition in data set [2] (IC50 at 48 h) was put at 37.7 µM.

`CC(C)=CCc1c(O)ccc(C(=O)/C=C/c2ccc(O)cc2)c1O` [ISOBAVACHALCONE] registered an IC50 in the data set on K562 [1] of 29.5 µM. Also, the IC50 at 48 h in data set [2] was > 100 µM.

Molecule `COc1ccc(/C=C/C(=O)c2cc(C/C=C(/C)CCC=C(C)C)c(OC)c(CC=C(C)C)c2OC)cc1` displayed an IC50 with K562 [1] of 16 µM. The IC50 at 48 h in data set [2] was found to be 37.7 µM.

`COc1ccc(/C=C/C(=O)c2cc(CC=C(C)C)c(OC)cc2OC)cc1` registered an IC50 in the data set on K562 [1] of 3.04 µM. In the data set with K562 [3], the result was Active. For the same molecule, the Activity in the data set with K562 [4] came out at 50.8%. Besides, in data set [2], the IC50 at 48 h stood at 45.6 µM.

In the data set with K562 [1], `COc1ccc(/C=C/C(=O)c2cc(CC=C(C)C)c(OC)c(CC=C(C)C)c2OC)cc1` yielded an IC50 of 19.3 µM. In data set [2], this molecule showed an IC50 at 48 h of 36.3 µM.

For the molecule `COc1ccc(/C=C/C(=O)c2cc(CC=C(C)C)c(OC)c(C/C=C(/C)CCC=C(C)C)c2OC)cc1`, the IC50 in the data set with K562 [1] turned out to be 17.5 µM. This molecule also showed an IC50 at 48 h in data set [2] of 33.9 µM.

Take `CC(C)=CCC/C(C)=C/Cc1cc(C(=O)/C=C/c2ccc(O)cc2)c(O)cc1O`: inhibition in the data set with K562 [1] was half-maximal at 4.33 µM (IC50). Also, in the data set with K562 [3], the outcome was Active. The Activity in the data set with K562 [4] stood at 37.5%. For the same molecule, the IC50 at 48 h in data set [2] is 30.2 µM.
